Data set [1] is described as follows: AUC in plasma of healthy human at 750 mg. po administered at tablet formulation with maximum release by microdialysis. Type of data set: ADME, organism-based.
Data set [2] is described as follows: AUC in plasma of healthy human at 500 mg, po administered at tablet formulation with immediate release by microdialysis. It counts as ADME, organism-based.
Data set [3] is described as follows: AUC in plasma of healthy human at 500 mg, po administered at tablet formulation with maximum release by microdialysis. Type of data set: ADME, organism-based.
Data set [4] in a line: AUC in plasma of healthy human at 400 mg, po by microdialysis. It counts as ADME, organism-based.
Data set [5] can be described thus: Cmax in adipose tissue of healthy human at 200 mg/l administered via microdialysis probe up to 12 hrs. Type of data set: ADME, organism-based. Put shortly: (§1)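 Twelve healthy volunteers were given a single 500 mg dose as a 2-h i.v. infusion. Microdialysis probes in skeletal muscle and s.c. adipose tissue were perfused with lactated Ringer's at 1.5 μl/min. Each probe was calibrated by retrodialysis with drug at 200 mg/liter, followed by a 4-h washout. Dialysate was collected every 20 min to 12 h, then at 16 and 24 h, and assayed by HPLC-UV. Values were recovery-corrected and analysed noncompartmentally.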

A short description of data set [6]: AUClast in adipose tissue of healthy human at 200 mg/l administered via microdialysis probe up to 12 hrs. It counts as ADME. Set-up: time < 12 hr. Put shortly: as §1
Data set [7] can be described thus: fT>MIC in adipose tissue of healthy human at 500 mg, iv by microdialysis.
A short description of data set [8]: AUC (0 to infinity) in plasma of healthy human at […] up to 12 hrs. Type of data set: ADME. Further details: time infinity. The procedure, abridged: (§2)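 Twelve healthy volunteers received a single 500 mg dose as a 2-h i.v. infusion. K2EDTA blood was drawn from the opposite arm from predose to 24 h over 13 timepoints. Plasma was precipitated with acetonitrile/formic acid and perchloric acid. Protein binding was measured by ultrafiltration at 2 and 12 h, and free levels were derived per subject. Analysis was noncompartmental: linear-trapezoidal AUC, with λz from terminal-phase regression.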

Data set [9] in a line: Volume of distribution at steady state in plasma of healthy human at […] […]. Type of data set: ADME, organism-based. The following applies: read-out: Vdss. Put shortly:
as §2

The test system of a further data set is Streptococcus pneumoniae. Description: Antibacterial activity against penicillin-resistant Streptococcus pneumoniae. It counts as functional.
A short description of data set [10]: Half life in muscle of healthy human at 200 mg/l administered via microdialysis probe up to 12 hrs. Type of data set: ADME, tissue-based, Muscle tissue. The procedure, abridged:
as §1

A short description of data set [11]: Half life in adipose tissue of healthy human at 200 mg/l administered via microdialysis probe up to 12 hrs. Type of data set: ADME, tissue-based. Put shortly:
as §1

Data set [12] is described as follows: AUClast in muscle of healthy human at 200 mg/l administered via microdialysis probe up to 12 hrs. Type of data set: ADME, tissue-based, Muscle tissue. Further details: time < 12 hr. The procedure, abridged:
as §1

Data set [13] can be described thus: AUC (0 to infinity) in adipose tissue of healthy human at 200 mg/l administered via microdialysis probe up to 12 hrs. It counts as ADME. Further details: time infinity. Put shortly:
as §1

Data set [14] is described as follows: AUC (0 to infinity) in muscle of healthy human at 200 mg/l administered via microdialysis probe up to 12 hrs. It counts as ADME, tissue-based, Muscle tissue. Further details: time infinity. Put shortly: as §1
Data set [15] can be described thus: fT>MIC in skeletal muscle of healthy human at 500 mg, iv by microdialysis.
Data set [16] in a line: Cmax in muscle of healthy human at 200 mg/l administered via microdialysis probe up to 12 hrs. It counts as ADME, organism-based, Muscle tissue. Put shortly:
as §1

In another data set the test system is Staphylococcus aureus. The data set is described as follows: Antibacterial activity against methicillin-resistant Staphylococcus aureus. It counts as functional.
The nature of data set [17]: Ratio of AUC in adipose tissue to fAUC in plasma of healthy human at 200 mg/l administered via microdialysis probe up to 12 hrs. The conditions noted are these: other. It counts as ADME.

≈ marks a conversion by molar mass, not a printed value.

By AUC is commonly meant concentration integrated over time. The low end stands for low exposure, the high end for high exposure. In general, Cmax refers to the maximum level reached in the sampled fluid or tissue. Broadly, the AUC(0-t) is the area under the concentration-time curve up to a stated or last time point. In general, AUC(0-inf) refers to total exposure, with the tail of the curve extrapolated. Low readings indicate less exposure, high ones more exposure. What is called MIC90 is an inhibitory concentration at the 90% level, which refers to growth in some studies and to a panel of isolates in others. The low end stands for higher susceptibility, the high end for lower susceptibility. A word on the half-life: it is the time in which the quantity being followed falls by half.

Turning to `N[C@@H](C(=O)N[C@@H]1C(=O)N2C(C(=O)O)=C(Cl)CS[C@H]12)c1ccccc1` [CEFACLOR ANHYDROUS], the AUC in data set [1] is 22.1 µg·h/mL; in data set [2] it was 17.6 µg·h/mL; in data set [3], 13.7 µg·h/mL.

For the compound `C=CC1=C(C(=O)O)N2C(=O)[C@@H](NC(=O)/C(=N\OCC(=O)O)c3csc(N)n3)[C@H]2SC1` [CEFIXIME], the AUC in data set [4] is 25.6 µg·h/mL.

Compound `COCC1=C(C(=O)O)N2C(=O)[C@@H](NC(=O)/C(=N\OC)c3csc(N)n3)[C@H]2SC1` [CEFPODOXIME] had an AUC in [4] of 22.4 µg·h/mL.

As for `Nc1nc(/C(=N/O)C(=O)N[C@@H]2C(=O)N3C(C(=O)O)=C(/C=C4\CCN([C@@H]5CCNC5)C4=O)CS[C@H]23)ns1` [CEFTOBIPROLE], the figures for the Cmax in data set [5] and in [16] were 9.61 µg/mL and 14 µg/mL, respectively. In addition, the figures for the AUC(0-t) at 12 h in data set [6] and in [12] were 34.3 µg·h/mL and 50.6 µg·h/mL, respectively. Besides, the Efficacy came out at 35.1% in data set [7] and 53.6% in [15]. Also, the AUC(0-inf) amounted to 98 µg·h/mL in data set [8], 36.5 µg·h/mL in data set [13] and 53.2 µg·h/mL in [14]. In addition, the Vd in data set [9] came out at 14.6 L. For the same compound, the MIC90 in the data set with Streptococcus pneumoniae and with Staphylococcus aureus was 2 mg/L (≈ 3.74 µM) throughout. Further, the results for the half-life in data set [10] and in [11] were 2.61 h and 2.56 h, respectively. Also, the “Ratio AUC” value in [17] is listed as 0.49.

For the origin of these results see ChEMBL document CHEMBL1649472, “Soft-tissue penetration of ceftobiprole in healthy volunteers determined by in vivo microdialysis” (Antimicrob Agents Chemother, 2009).
